Source: PubChem BioAssay (several laboratories)
Compounds with a hit are over-represented: about 1.4% of the library has one in this group of screens.
Diaph inh CS – diaphorase inhibitors and chemical oxidizers, primary screen, counter-screen for diaphorase-coupled primary assays, biochemical, uHTS, resorufin fluorescence; diaphorase resazurin-to-resorufin fluorescence, NADH, 16 min; bacterial (C. kluyveri) enzyme, not human; inhibition, % at 20 µM; actives 0.69% (n = 190,000); AID 1217, 2008;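 active = primary screen inhibition at 20 µM above a set limit, cut at about 50% in these data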;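 also: plate controls were DMSO with full reaction for no effect and wells lacking NADH for full effect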
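controls = No-NADH positive control and DMSO neutral control | system = Clostridium kluyveri diaphorase enzyme | timing = reaction incubation of 16 min at room temperature | signal = resorufin fluorescence 544/590 nm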
Diaphorase act – compounds boosting diaphorase resazurin reduction – biochemical, uHTS, resorufin fluorescence, counter-screen for diaphorase-coupled primary assays, primary screen. actives 0.005% (n = 190,000). Diaphorase/resazurin coupled assay, 16 min; stronger effect = higher value; 1 = vehicle wells, 0 = NADH-free wells. AID 1229, 2008. activation factor at 20 µM;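 active = diaphorase activity raised at least twofold by the compound at 20 µM; inactive = activation factor below 2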
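Test system: Clostridium kluyveri diaphorase, purified enzyme. Buffer or medium: 50 mM HEPES pH 7.4 buffer plus MgCl2 and Tween 20. Also added: 0.114 mM NADH and 0.1 mM resazurin, final amounts. Dosing: compound 20 µM once, DMSO 1%. Schedule: 16 min enzyme reaction, ambient temperature. Detection: fluorescence of resorufin, 544 nm excitation, 590 nm emission.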
ATG4B inh – ATG4B protease inhibitors, primary screen, biochemical, fluorescence, uHTS | Cysteine protease ATG4B (Homo sapiens), Q9Y4P1 | ATG4B cleavage of LC3-PLA2, NBD-HPC fluorescence, 1 h | inhibition, % at 8.33 µM | actives 0.51% (n = 340,000) | AID 504462, 2011; in the data active = inhibition above about 40%
HKDC1 inh – HKDC1 hexokinase inhibitors, primary screen, biochemical, fluorescence, uHTS; Q2TB90; recombinant HKDC1, G6PDH/diaphorase resazurin coupled fluorescence; inhibition, % at 20 µM; actives 0.16% (n = 340,000);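 active = inhibition above about 35% when tested at 20 µM, limit read from the data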;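 also: plate controls were DMSO wells with enzyme for no effect and DMSO wells lacking enzyme for full effect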
Target sequence (Q2TB90 whole entry, looked up): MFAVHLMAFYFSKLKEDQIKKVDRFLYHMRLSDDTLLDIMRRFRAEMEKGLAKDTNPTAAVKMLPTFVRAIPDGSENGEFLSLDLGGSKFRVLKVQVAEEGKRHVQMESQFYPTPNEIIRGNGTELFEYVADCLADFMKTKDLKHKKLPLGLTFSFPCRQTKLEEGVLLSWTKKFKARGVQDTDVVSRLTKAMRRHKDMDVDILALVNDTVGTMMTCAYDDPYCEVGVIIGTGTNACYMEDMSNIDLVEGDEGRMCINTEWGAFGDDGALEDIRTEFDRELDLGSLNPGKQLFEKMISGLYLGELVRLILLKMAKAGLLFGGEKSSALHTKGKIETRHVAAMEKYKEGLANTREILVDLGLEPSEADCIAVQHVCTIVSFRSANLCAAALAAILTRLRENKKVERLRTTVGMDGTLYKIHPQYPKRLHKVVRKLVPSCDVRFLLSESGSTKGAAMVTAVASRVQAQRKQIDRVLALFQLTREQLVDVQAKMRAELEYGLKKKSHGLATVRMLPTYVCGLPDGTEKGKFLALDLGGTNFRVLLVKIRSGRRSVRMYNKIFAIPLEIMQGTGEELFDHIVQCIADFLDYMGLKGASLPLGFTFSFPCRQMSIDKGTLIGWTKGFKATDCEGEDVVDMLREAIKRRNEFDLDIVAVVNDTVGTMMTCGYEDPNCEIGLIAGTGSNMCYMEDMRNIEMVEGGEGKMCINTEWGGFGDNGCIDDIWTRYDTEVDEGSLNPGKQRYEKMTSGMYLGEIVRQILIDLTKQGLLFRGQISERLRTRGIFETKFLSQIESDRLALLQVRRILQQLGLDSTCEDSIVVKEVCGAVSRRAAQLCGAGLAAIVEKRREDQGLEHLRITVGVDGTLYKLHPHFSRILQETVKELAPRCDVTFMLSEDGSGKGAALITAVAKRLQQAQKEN
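test system = in-house recombinant HK5 (HKDC1) enzyme | amount = HKDC1 at 5 µg/mL | control set = DMSO-enzyme wells negative, buffer-substituted wells positive | compound = one dose of 20 µM, 1% DMSO | schedule = reaction time 90 min, room temperature, protected from light | technique = resorufin fluorescence at 613 nm | reagent = glucose with 1 mM ATP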
CTSL1 counter – Fasciola hepatica cathepsin L1 inhibitors, primary screen, counter-screen for PFM18AAP inhibitor project, biochemical, QFRET, fluorogenic peptide substrate; recombinant F. hepatica cathepsin L1, Z-Leu-Arg-MCA fluorescence; inhibition, % at 5.96 µM; actives 0.49% (n = 300,000); AID 1906, 2009;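 active = inhibition above the mean of all tested compounds plus 3 SD, set per screening campaign, cut at about 17% in these data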;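 also: 0% = plate median of test compound wells and 100% = 1 µM Z-Phe-Ala-diazomethylketone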
* hit, by the source's call.

`CN(C)C(CNC(=O)c1ccc(Br)cc1)c1ccco1` (stereo not given) gave ATG4B inh 1.8, HKDC1 inh 6.2 and CTSL1 counter -6.7.
Screening COc1cc(C(=O)NCC(c2cccs2)N2CCOCC2)c([N+](=O)[O-])cc1OC (stereo not given) returned ATG4B inh 3.1, HKDC1 inh -3.6 and CTSL1 counter -1.3.
For Cc1cccc(NC(=O)CCC(=O)OCC(=O)c2ccc(Oc3ccc([N+](=O)[O-])cc3)cc2)c1 the results were Diaph inh CS 66.9*, Diaphorase act 0.3, ATG4B inh -12.1, HKDC1 inh 5.2 and CTSL1 counter -33.5.
For O=C(COc1ccc(Br)cc1)Nc1ccc(CN2CCOCC2)cc1 the results were ATG4B inh -1.1, HKDC1 inh -2.2 and CTSL1 counter -1.3.
`O=C(OCC(=O)N1CCN(C(=O)c2ccco2)CC1)c1cc(-c2ccco2)nc2ccccc12` gave Diaph inh CS 37.9, Diaphorase act 0.6, ATG4B inh 1.8, HKDC1 inh 37.1* and CTSL1 counter -5.3.
`O=C(c1cccc(Cl)c1)N1CCN(C2CCCCC2)CC1` gave ATG4B inh -8.1, HKDC1 inh 1.6 and CTSL1 counter 25.2*.
Cc1ccc2[nH]cc(CCNC(=O)c3cccs3)c2c1 was read as ATG4B inh -0.1 and HKDC1 inh 4.7.
Screening O=C(CSc1nnnn1-c1ccc2c(c1)OCCO2)OC1CCCCC1 returned Diaph inh CS 10.2, Diaphorase act 0.9, ATG4B inh 4.3, HKDC1 inh 3.0 and CTSL1 counter 78.0*.
O=C(CNS(=O)(=O)c1ccc(Br)s1)NCCc1ccc(Cl)cc1 was read as ATG4B inh -6.6, HKDC1 inh -0.7 and CTSL1 counter 0.5.
For CCN(CC)CCN(C(=O)CCS(=O)(=O)c1ccccc1)c1nc2cc(OC)c(OC)cc2s1 the results were ATG4B inh 0.5, HKDC1 inh 1.6 and CTSL1 counter 7.0.
For Cc1cccc(-c2n[nH]c(=S)n2/N=C/C=C/c2ccco2)c1 the results were ATG4B inh -6.0, HKDC1 inh 3.5 and CTSL1 counter 5.4.
O=c1/c(=C/c2ccc(O)c([N+](=O)[O-])c2)sc2nc3ccccc3n12 was read as Diaph inh CS 112.8*, Diaphorase act -0.1, ATG4B inh 4.8 and HKDC1 inh 8.5.
For COC(=O)c1ccc(COC(=O)c2ccc(C)c(S(=O)(=O)N3CCCCC3)c2)cc1 the results were ATG4B inh -4.3 and HKDC1 inh -1.0.
Cc1ccc2c(c1)C1C=CCC1C(C(=O)O)N2 (stereo not given) was read as Diaph inh CS 63.0*, Diaphorase act 0.4 and CTSL1 counter -2.1.
`COc1ccc(NS(=O)(=O)c2cccc(C(=O)N(C)Cc3cccs3)c2)cc1` gave ATG4B inh 1.0, HKDC1 inh 3.4 and CTSL1 counter 26.7*.
For CCn1c(CN2CCOCC2)nnc1SCC(=O)Nc1cccc(C)c1 the results were ATG4B inh -3.1, HKDC1 inh -8.0 and CTSL1 counter 2.0.
For CN(C)S(=O)(=O)c1ccc(Cl)c(C(=O)OCC(=O)c2ccco2)c1 the results were ATG4B inh -10.4 and HKDC1 inh -4.3.
For COc1cc(OC)c(C2CC(=O)N3CN(c4ccccc4C)CSC3=C2C#N)cc1OC (stereo not given) the results were Diaph inh CS 47.7, Diaphorase act 0.5 and CTSL1 counter 30.8*.
`Cc1ccc(NC2=C(N3CCCCC3)C(=O)c3ccccc3C2=O)cc1` gave Diaph inh CS 11.6, Diaphorase act 0.9, ATG4B inh -3.5, HKDC1 inh 11.2 and CTSL1 counter 34.3*.
For Cc1cc(SCc2ccc([N+](=O)[O-])cc2)nc(=O)[nH]1 the results were ATG4B inh 0.8, HKDC1 inh 5.9 and CTSL1 counter -4.1.
